Consider 47 sequences from the EternaBench riboswitch data.

In this series the test system is MS2 coat protein. Briefly: apparent Kd, MS2 coat protein; higher = weaker binding; RNA-MaP array. In short, it runs like this:
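Sequenced DNA templates on an Illumina sequencing chip were transcribed into the designed RNAs. These were incubated at room temperature in Tris-HCl pH 7.5 buffer containing KCl, MgCl2, BSA, DTT, tRNA and Tween20 with fluorescently labeled MS2 coat protein at 1.5 nM to 3 μM, with or without input ligand. Apparent Kd is the median of binding-curve fits per cluster, and designs with fewer than 10 clusters measured were excluded.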

Setting [1] is: designed as: ON switch for flavin mononucleotide, no ligand.
Setting [2] is: ligand present: flavin mononucleotide, designed as: ON switch for flavin mononucleotide.
The mark [3] stands for this setting: designed as: OFF switch for flavin mononucleotide, no ligand.
[4] abbreviates: ligand present: flavin mononucleotide, designed as: OFF switch for flavin mononucleotide.
The mark [5] stands for this setting: designed as: ON switch for tryptophan, no ligand.
Where [6] appears, read: ligand present: tryptophan, designed as: ON switch for tryptophan.

A word on the apparent Kd: it is the concentration giving half-maximal binding under the conditions of the assay. For “AGAUCACAUGAGGAUCACCCAUGUCAGGAACUAAGGUACGCUAGAAGGCCGGAUAUGCGGGAAGCGGAGGAUAUAGCAAGCAUC”, the “apparent Kd” value turned out to be 40.8 nM under setting [1] and 19.6 nM under setting [2].
For the sequence “AAAUUACACGAGAAGGGCAGUGAAUAUCUGUCUGCAGGAUAUCGCUACAUGAGGAUCACCCAUGUUUUCAGUAGUACUAGCGAA”, the “apparent Kd” value by setting is: under setting [3], 9.74 nM; under setting [4], 9.06 nM.
Turning to “UACCAAAUCACAGGAUAUGAGGCGCCAGCUAGGUCAGAAGGGUGACAUGAGGAUCACCCAUGUUCGCAGAAAAUAAUUGCUAAG”, the “apparent Kd” value is, setting by setting: under setting [1], 688 nM; under setting [2], 678 nM.
Take “GAACAUCGAGGAUAUACAUGAGGAUCACCCAUGUAUUAGAGGGUGCCCUAGCUCAAAAGUAGAAGGCGACAGGU”: the “apparent Kd” value is, setting by setting: under setting [3], 9.8 nM; under setting [4], 12.7 nM.
For “CAGGGACAUGAGGAUCACCCAUGUAAGGAUAUGCCCAAAAGAGCGACUACUAAAGGAGGCAGAAGGUACGAACG” the same measures were 28.6 nM and 31.6 nM.
Take “UUGUUUAGGAUAGGAUAUAGGUCUAAAAGUGAGUCGGACAUGAGGAUCACCCAUGUGGGUGCGAUCUAGAAGGAUCCGCCGCGG”: the “apparent Kd” value under setting [3] was 754 nM and the “apparent Kd” value under setting [4] amounted to 269 nM.
For “AAUCAGAAAGGAUAUACAAGGAUUUUAUAUAGCACUGCUGGACAUGAGGAUCACCCAUGUAGAAGGUUCGCCCU” the same measures were 11.3 nM and 9.51 nM.
For “UAUUGGAUGACAGGAUAUCUACGAAGAAGUUGACAUGAGGAUCACCCAUGUAGGGUGUGGAGCAUAGAGAAGGGUCAGAACCUC” the same measures were 702 nM and 440 nM.
The matching figures for “GACAUGAGGAUCACCCAUGUGGGAAAGGUGUACUCUUGCGACUAGGAUAUGUUGUGGUCCCAGAGACAGAAGGAGUGGCGACGU”: 52.1 nM and 42 nM.
Take “AAGGUCCAAGAGAAGGCGCUCAUGGGAUCAAGACAUGAGGAUCACCCAUGUUGGCGCAGCACAAGCGAGGAUAUCUCCACCGGC”: the “apparent Kd” value is, setting by setting: under setting [1], 420 nM; under setting [2], 330 nM.
The matching figures for “AAAUCAAAGCAGAAGGAACAAUAAGCAUAAAGGUUAGGAUAUGCGUCAACGCAAAGUACAUGAGGAUCACCCAUGUUUAUAAGC”: 7.37 nM and 6.77 nM.
For “GAAGAACCCGGAGGAUAUGCAAAGGAACAUGAGGAUCACCCAUGUUUCUUUCGGAAAUCUAGUGAGCAGAAGGCCGAAAGGAAC” the same measures were 13.1 nM and 7.95 nM.
For the sequence “UAGCAUAGUACGGCCGCCACUCCUGGUUCCCGGCCGUGUGUAAGACAUGAGGAUCACCCAUGUAGGAGGACCGGGUAUCGCUUGC”, the “apparent Kd” value worked out at 14 nM under setting [5] and 15.2 nM under setting [6].
For the sequence “UAUACUAAUGUCAGGAUAUUAUAAAGUAAGAUAUAUAAGAAGGGACAUGAGGAUCACCCAUGUGACAAGGACGA”, the “apparent Kd” value reads like this: under setting [3], 13.4 nM; under setting [4], 29.8 nM.
Turning to “CGAUACAAAUAAAGCGUUCGUCCGCCAGAUACCAGAUUCAUUUCCAUCCCUUGGCAGCUGUCGACAUGAGGAUCACCCAUGUUUG”, the “apparent Kd” value by setting is: (designed as: OFF switch for theophylline, no ligand) 18.3 nM; (ligand present: theophylline, designed as: OFF switch for theophylline) 20.9 nM.
Take “UAACCGUGAGGAUAUACAUGAGGAUCACCCAUGUGGUUUUGCUGCGCACAUACUUUAUGUAGAAGGCACAACUG”: the “apparent Kd” value under setting [3] worked out at 50 nM and the “apparent Kd” value under setting [4] was found to be 59.9 nM.
As for “CCAGCUCUAUAGGAUAUUCUUGAUGAAGACACGGAAGAAGGAUAGACAUGAGGAUCACCCAUGUCCUUACAUGU”, the “apparent Kd” value reads like this: under setting [3], 19.4 nM; under setting [4], 17.3 nM.
For “AUUACCCAAGGAUAUUGCAAUUGAGACAUGAGGAUCACCCAUGUACUUCCGGGUGUCAAUCAAGAAGGUGGAUGUU” the same measures were 23.1 nM and 20.9 nM.
Take “UGGUACAUGAGGAUCACCCAUGUCCUCAUCCGAGGACCGGUACGGCCGCCACUCGAAAUUGCGAUCGGCACAAAACAAAUGCUUG”: the “apparent Kd” value turned out to be 142 nM under setting [5] and 143 nM under setting [6].
Take “UCUUGACAUGAGGAUCACCCAUGUCACAUUUCUAGAGGAUAUAUACAUGUUGAUCUCUGUAUAGAAGGCUAAGUCG”: the “apparent Kd” value came out at 18.5 nM under setting [1] and 11.7 nM under setting [2].
Take “AAUCCUAAUGUCAGGAUAUUGCAGAAGCCAGAACACAAGAAGGGACAUGAGGAUCACCCAUGUAUAGUCACAUA”: the “apparent Kd” value was found to be 22.4 nM under setting [3] and 59.1 nM under setting [4].
Consider “AGGGAACAUGAGGAUCACCCAUGUGCCGAUACCAGUGAUUUUCAGCACCCUUGGCAGCGGAACCUUUGUUAUAUUAUUCUUAGGG”, for which the “apparent Kd” value came to 36.7 nM (designed as: ON switch for theophylline, no ligand) and 28.2 nM (ligand present: theophylline, designed as: ON switch for theophylline).
With “CUUGGAAGACAGAAGGGCAUCCACCCGGGACCAGCAGGAUAUGUCAACGGUAGCCGAAAACAUGAGGAUCACCCAUGUCAGAAG”, the “apparent Kd” value turned out to be 75.8 nM under setting [1] and 30.1 nM under setting [2].
Consider “UAAUGCAUAACAUGAGGAUCACCCAUGUAGUAAAAUGGUGGUUAGGAUAUAGCACGUGAAUCGACCUAGAAGGAACGUCCUUAC”, for which the “apparent Kd” value came to 33.3 nM under setting [3] and 30 nM under setting [4].
For “AGCAGCCCUAAAGGAUAUUUGCGCGAGCAAAGCAAAGAAGGUUAAGGGUGGGCUUCAGAGACUACAUGAGGAUCACCCAUGUCC”, the “apparent Kd” value by setting is: under setting [1], 448 nM; under setting [2], 112 nM.
On to “UUCUGGCCGCAGAAGGAGGAUCUGGUUGAAAUCCUAGGAUAUGCAUCUAACCACUGGUCCACAUGAGGAUCACCCAUGUCAGAC”, for which the “apparent Kd” value by setting is: under setting [3], 16.3 nM; under setting [4], 12.4 nM.
In the case of “UAUUAACAUGAGGAUCACCCAUGUUAUAGAGACCUAGGAUAUGCUUGCAUCCUCGCUCGUGCAGAAGGAGGUUUAU”, the “apparent Kd” value was 7.08 nM under setting [1] and 5.88 nM under setting [2].
Consider “GAAUUAAAUCAAGGAUAUCUGUGGAAGCGGACCUCUUACAUGAGGAUCACCCAUGUUCGCGAGCAAGAGAAGGUGAUUAGCGAA”, for which the “apparent Kd” value turned out to be 414 nM under setting [3] and 131 nM under setting [4].
For “AUCGAUAAGAAGAAGGCAUUGGCGAUGACGUUAUGAGGAUAUUCAACUACAGCUUGACCACUACAUGAGGAUCACCCAUGUGAA”, the “apparent Kd” value worked out at 19.6 nM under setting [1] and 12.1 nM under setting [2].
For “UAAGACGGGCGAGGAUAUACGAACUGGGUCAAAGUAGAAGGCGCGAGUCAUUGUUAUAAUCCAACAUGAGGAUCACCCAUGUCU” the same measures were 91.6 nM and 15.6 nM.
On to “UCGCUGUAAGGAUAUACUCCGUUACUGUGUUAUAACGGACCGUAGAAGGUACAUGAGGAUCACCCAUGUGAAGU”, for which the “apparent Kd” value reads like this: under setting [3], 11.1 nM; under setting [4], 17.8 nM.
Take “ACGAACAUGAGGAUCACCCAUGUUGUUUCUAAGACUCGGUCAAGAAGGUGUCGUUACGAGUCGAACAAGGAUAUUGAUCCGAAC”: the “apparent Kd” value was 28.6 nM under setting [1] and 20.6 nM under setting [2].
Turning to “CGCGCUGAAGGAUAUGCAUUGGACUACAUGAGGAUCACCCAUGUCCCGUCUUGUGGACCCGCAGAAGGUCACUACC”, the “apparent Kd” value is, setting by setting: under setting [3], 9.25 nM; under setting [4], 12 nM.
The matching figures for “CCAGUUGACUAGAAGGCAAUACGGAUAAAGUAACUGACCACAUGAGGAUCACCCAUGUAUCCCAUUGAGGAUAUAGCAUUAAGU”: 44.2 nM and 25.8 nM.
For “GGUACGGCAGGAUAUGGCCUGGACUACAUGAGGAUCACCCAUGUCUUGCAGAAUGUCUAGCCAGAAGGGCCAUGAA” the same measures were 14.6 nM and 8.52 nM.
Regarding “GACUUGCAAGAGAAGGCGGCCACCAAUCAUCGGAGUGUAAACUCUACAUGAGGAUCACCCAUGUCCGAGGAUAUCUUCAUCAGU”, the “apparent Kd” value worked out at 59.9 nM under setting [1] and 69.8 nM under setting [2].
The matching figures for “CACAAACCAGAGAAGGCCCUAAGAGUAUAGAGAAUACGAAACAUGAGGAUCACCCAUGUCAUAUGGGAGGAUAUCAACAAGAUU”: 135 nM and 11.3 nM.
The matching figures for “UCUAAACAUGAGGAUCACCCAUGUGAUUUACUCGCAGGAUAUGAGAGCUUGCACACGCAAUCAGAAGGGCGUCGAA”: 36.6 nM and 28.7 nM.
As for “UCAGUGGGUUCGGCCGCCACUUGAGUGAUGGUGCCUCAAUAAGUCUACAUGAGGAUCACCCAUGUAAGGACCGGGAAUUUUAUGG”, the “apparent Kd” value (designed as: OFF switch for tryptophan, no ligand) was determined as 35.3 nM and the “apparent Kd” value (ligand present: tryptophan, designed as: OFF switch for tryptophan) was 32.5 nM.
For “GAUCAACAUGAGGAUCACCCAUGUCAGGAUAUGCAGACAGUCUUUACGUCAGUCGUAAGCAGAAGGGACUACGG”, the “apparent Kd” value by setting is: under setting [3], 52.5 nM; under setting [4], 69.6 nM.
For the sequence “ACGGGAGCAGAAGGAUAUAGGGUAGGUAUUAGACUAGAAGGACUCUUACAUGAGGAUCACCCAUGUAGUUCAGAAUGGGAAAUC”, the “apparent Kd” value reads like this: under setting [1], 45.5 nM; under setting [2], 40.4 nM.
In the case of “CCCACGUACGAGAAGGCACCGGUUUGAUCCACGUAAGUCCUUUACAUGAGGAUCACCCAUGUAGGUGAGGAUAUCGUCAUGACU”, the “apparent Kd” value under setting [3] came out at 160 nM and the “apparent Kd” value under setting [4] was 264 nM.
With “ACUAUUCAUUAUGGCACAUGAGGAUCACCCAUGUAGUGCGAACAGGAUAUACAAAAGAAUGUCAAGUAGAAGGGUUCCAGGUUC”, the “apparent Kd” value under setting [1] is 28 nM and the “apparent Kd” value under setting [2] amounted to 19.8 nM.
The matching figures for “UACCUUAUGGAGAAGGCACGUCUCAGAGGAGCAACAUGAGGAUCACCCAUGUACCUGGGCUGAAGUGAGGAUAUCCAAAUCCCA”: 14.4 nM and 7.18 nM.
On to “UUCGACCACGAGAAGGUGACGAAGGCCGAUUGUCAAGGAUAUCGACACAUGAGGAUCACCCAUGUCAGAGCGGGACUAACUAAA”, for which the “apparent Kd” value under setting [1] was 22.6 nM and the “apparent Kd” value under setting [2] stood at 12.8 nM.
As to “CCGGAAUUGCAGGAUAUACGCAAACCACAUGCUGUAGAAGGGCAAACAUGAGGAUCACCCAUGUGGUCGAGCAG”, the “apparent Kd” value under setting [3] amounted to 13.4 nM and the “apparent Kd” value under setting [4] is 17.9 nM.
The matching figures for “CGGAUUUGGUAGAAGGUUUCGUCACAUAUCGCAAAAGGAUAUACUAAACAUGAGGAUCACCCAUGUGUCGUGGGAGUUAAUUCA”: 72.3 nM and 70.5 nM.
